Compound activity as filed in PubChem.
The list is not random: actives were taken first. Their share in the collection is about 2.4%.
Efa HMGR inh: inhibitors of class II HMG-CoA reductase from Enterococcus faecalis. purified E. faecalis HMGR, NADPH absorbance 340 nm kinetic. inhibition, % at 10 µM. 0.41% of 190,000 active;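 active = inhibition above a set limit, the median over all tested compounds plus 3 SD, cut at about 9.5% in these data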;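 note: enzyme runs in reverse so mevalonate oxidation gives rising NADPH absorbance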
EP2 modulator: modulators of human EP2 prostaglandin E2 receptor. AID 940. 0.83% of 260,000 active. EP2-expressing cells, cAMP HTRF FRET, PGE2 co-stimulation. induction, % at 25 µM;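 active = compounds whose cAMP rise, as percent of the full-agonist control response, exceeds 60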;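 note: rat C6 glioma line stably carrying human EP2 under a CMV promoter; the protocol text gives 20 µM as final concentration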
Target sequence (P43116 whole entry, looked up): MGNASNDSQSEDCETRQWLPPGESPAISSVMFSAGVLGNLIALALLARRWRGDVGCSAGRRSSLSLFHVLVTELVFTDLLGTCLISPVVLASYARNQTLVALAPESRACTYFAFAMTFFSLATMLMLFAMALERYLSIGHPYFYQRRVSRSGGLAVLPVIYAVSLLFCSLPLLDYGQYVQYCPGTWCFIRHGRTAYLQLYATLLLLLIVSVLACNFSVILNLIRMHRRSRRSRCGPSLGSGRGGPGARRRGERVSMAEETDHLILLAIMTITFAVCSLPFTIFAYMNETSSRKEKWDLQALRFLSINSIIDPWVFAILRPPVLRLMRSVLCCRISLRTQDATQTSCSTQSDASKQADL
MT stabilizer: stabilizes microtubules in HeLa cells; HeLa tubulin immunostaining HCS, 24 h; share of cells brighter than vehicle mean+2SD; % tubulin-high responders, % at 10 µM; 0.83% of 200,000 active; AID 2205;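 active = plate Z-score above 3 for both tubulin-high and condensed-nucleus cell shares, with cell loss under 80%, at 10 µM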;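 note: anti alpha tubulin signal scored within the nucleus-defined area of each cell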
bCat nuc transl: beta-catenin nuclear translocation modulation. HeLa beta-catenin nuclear translocation, immunofluorescence imaging. nuclear translocation activity, % at 5 µM. 0.3% of 190,000 active. AID 1665;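 active = nuclear translocation activity above 50% at 5 µM, with a well cell count of 50 or more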;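 note: per-cell ratio of nuclear to cytoplasmic median beta-catenin stain intensity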
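System: HeLa cells, endogenous beta-catenin; compound dosing: 5 µM primary single dose, 0.1% DMSO, 0.02–20 µM confirmation series; incubation: 24 h compound exposure at 37°C, 5% CO2; signal: beta-catenin immunofluorescence imaging with DAPI; evaluation: % activation, nuclear-to-cytoplasmic median beta-catenin signal ratio per cell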
PGE2 EP2 inh: inhibitors of human EP2 prostaglandin E2 receptor; P43116; C6 glioma cells expressing human EP2, cAMP TR-FRET; cells stimulated with saturating PGE2; inhibition, % at 25 µM; 0.52% of 260,000 active;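 active = percent inhibition above 40 after rounding to a whole number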;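 note: rat C6 glioma host cells with rolipram phosphodiesterase inhibitor present; the protocol text gives 20 µM as final concentration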
Tb hexokinase: T. brucei hexokinase 1 inhibition | AID 1430 | 0.11% of 220,000 active | recombinant TbHK1, G6PDH-coupled NADH A340 | inhibition, % at 10 µM;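 active = inhibition of 50% or more in the single-dose primary screen; inactive = inhibition below 50%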
Numbers stand for hits; ! = repeats disagree.

CCc1ccc(/C=N/NC(=O)c2cc(C3CC3)nc3ccc(Br)cc23)s1 was read as Efa HMGR inh inactive, EP2 modulator inactive, MT stabilizer 20, bCat nuc transl inactive, PGE2 EP2 inh inactive and Tb hexokinase inactive.
Cc1ccc(C(=O)N(CC(=O)NC2CCCCC2)c2cccc(C(F)(F)F)c2)s1 was read as EP2 modulator inactive and PGE2 EP2 inh inactive.
For Cc1cccc(N/N=C(\C#N)S(=O)(=O)C(C)(C)C)c1 the results were Efa HMGR inh 16.6, EP2 modulator inactive, MT stabilizer inactive, bCat nuc transl inactive, PGE2 EP2 inh inactive and Tb hexokinase inactive.
For O=C(Nc1ccccc1)N(Cc1cccnc1)Cc1cc2cc3c(cc2[nH]c1=O)OCCO3 the results were EP2 modulator inactive and PGE2 EP2 inh inactive.
Cc1onc(-c2ccccc2Cl)c1C(=O)N1CCN(c2ccccc2)CC1 was read as Efa HMGR inh inactive, EP2 modulator inactive, MT stabilizer inactive, bCat nuc transl inactive, PGE2 EP2 inh inactive and Tb hexokinase inactive.
`COc1ccc(N2CCN(c3oc(COc4ccccc4)nc3C#N)CC2)cc1` gave Efa HMGR inh inactive, EP2 modulator inactive, MT stabilizer inactive, bCat nuc transl inactive, PGE2 EP2 inh inactive and Tb hexokinase inactive.
Cn1c2ccccc2n2c(=O)n(CC(=O)N3CCCCCC3)nc12 was read as EP2 modulator inactive and PGE2 EP2 inh inactive.
For CCc1nnc(NC(=O)CCN(c2cc(C)cc(C)c2)S(=O)(=O)c2ccc(Cl)cc2)s1 the results were Efa HMGR inh inactive, EP2 modulator inactive, MT stabilizer 18.9, bCat nuc transl inactive, PGE2 EP2 inh inactive and Tb hexokinase inactive.
For O=c1cc(CSc2ccc([N+](=O)[O-])cc2)nc2sccn12 the results were Efa HMGR inh 15, EP2 modulator inactive, MT stabilizer inactive, bCat nuc transl inactive, PGE2 EP2 inh inactive and Tb hexokinase inactive.
Screening Cc1cc(C)nc(NC(=O)CCC2CCCC2)c1 returned Efa HMGR inh 9.9, EP2 modulator inactive, MT stabilizer inactive, PGE2 EP2 inh inactive and Tb hexokinase inactive.
CCn1c(COc2cccc3ccccc23)nnc1SCC(=O)N1CCOCC1 was read as EP2 modulator inactive and PGE2 EP2 inh inactive.
`COc1cccc(C2=NOC(C(=O)NCc3ccco3)C2)c1` (stereo not given) gave Efa HMGR inh inactive, EP2 modulator inactive, MT stabilizer inactive and Tb hexokinase inactive.
Screening CCCSc1nnc(NC(=O)c2sc3nc(-c4cccs4)ccc3c2N)s1 returned Efa HMGR inh inactive, EP2 modulator inactive, MT stabilizer inactive, bCat nuc transl inactive, PGE2 EP2 inh inactive and Tb hexokinase inactive.
`O=C1CCCc2ccccc2N1Cc1ccccc1Cl` gave Efa HMGR inh inactive, EP2 modulator inactive, MT stabilizer inactive, bCat nuc transl inactive, PGE2 EP2 inh inactive and Tb hexokinase inactive.
Screening CCOc1ccc(-c2nnn(CC(=O)N3CCCC(C)C3)n2)cc1 (stereo not given) returned Efa HMGR inh 13, EP2 modulator inactive, MT stabilizer inactive, bCat nuc transl inactive, PGE2 EP2 inh inactive and Tb hexokinase inactive.
For Cc1cc(-c2ccc(NC(=O)CN3CCCCC3)c(C)c2)ccc1NC(=O)CN1CCCCC1 the results were EP2 modulator inactive and PGE2 EP2 inh inactive.
`O=C(C1=C[C@@H](c2csc3ccccc23)C[C@@H](OCc2ccc(CO)cc2)O1)N1CCN(Cc2ccc3c(c2)OCO3)CC1` gave Efa HMGR inh inactive, EP2 modulator inactive, MT stabilizer 22, bCat nuc transl inactive and Tb hexokinase inactive.
Screening CCOC(=O)NC(=O)/C(N=Nc1cc(C)cc(C)c1)=C(\C)O returned Efa HMGR inh inactive, EP2 modulator inactive, MT stabilizer inactive, bCat nuc transl inactive, PGE2 EP2 inh inactive and Tb hexokinase inactive.
`CCN(CC)C(=O)c1sc(NC(=O)Cc2cccs2)c(C(=O)OC)c1C` gave EP2 modulator inactive and PGE2 EP2 inh inactive.
`CNc1oc(-c2ccccc2)nc1C#N` gave Efa HMGR inh inactive, EP2 modulator inactive, MT stabilizer inactive, bCat nuc transl inactive, PGE2 EP2 inh inactive and Tb hexokinase inactive.
For O=C(Nc1cccc(NC(=O)c2ccc(-c3ccc(Br)cc3)o2)c1)c1ccccc1 the results were Efa HMGR inh inactive, EP2 modulator inactive, MT stabilizer 17.6, bCat nuc transl inactive, PGE2 EP2 inh inactive and Tb hexokinase inactive.
For COc1cc(C(=O)NC2CCCC2)c(Br)c(OC)c1OC the results were Efa HMGR inh inactive, EP2 modulator inactive, MT stabilizer inactive, bCat nuc transl inactive, PGE2 EP2 inh inactive and Tb hexokinase inactive.
`COc1ccccc1C1CC(c2ccc(Br)cc2)=NN1C(=O)c1cccnc1` (stereo not given) gave Efa HMGR inh inactive, EP2 modulator inactive, MT stabilizer 14.9, bCat nuc transl 83.1, PGE2 EP2 inh inactive and Tb hexokinase inactive.
COc1ccc(N(CC(=O)NCc2ccncc2)S(C)(=O)=O)cc1OC was read as EP2 modulator inactive and PGE2 EP2 inh inactive.
For O=S(=O)(Nc1ccc2c(c1)nc1n2CCN(Cc2ccccc2)C1)c1ccc(Cl)cc1 the results were Efa HMGR inh inactive, EP2 modulator inactive, MT stabilizer 30.1, bCat nuc transl inactive, PGE2 EP2 inh inactive and Tb hexokinase inactive.
For O=C(N/N=C/c1ccc2c(c1)OCO2)c1sc2cc(Cl)ccc2c1Cl the results were Efa HMGR inh inactive, EP2 modulator inactive, MT stabilizer 19.0, bCat nuc transl inactive, PGE2 EP2 inh inactive and Tb hexokinase inactive.
Screening CCOC(=O)c1ccc(S(=O)(=O)N2CCCCC2)cc1 returned EP2 modulator inactive and PGE2 EP2 inh inactive.
For O=C(C1=C[C@@H](c2ccccc2)C[C@@H](OCc2ccc(CO)cc2)O1)N1CCN(Cc2ccc3c(c2)OCO3)CC1 the results were Efa HMGR inh inactive, EP2 modulator inactive, MT stabilizer 13, bCat nuc transl inactive, PGE2 EP2 inh inactive and Tb hexokinase inactive.
For CCOc1cc(-c2cc(-c3ccc(C)o3)nc(N)c2C#N)ccc1O the results were Efa HMGR inh inactive, EP2 modulator inactive, MT stabilizer inactive, bCat nuc transl 55, PGE2 EP2 inh inactive and Tb hexokinase inactive.
Screening CCn1c2ccccc2c2cc(NC(=O)c3cc(C)on3)ccc21 returned Efa HMGR inh inactive, EP2 modulator inactive, MT stabilizer 20, bCat nuc transl inactive, PGE2 EP2 inh inactive and Tb hexokinase inactive.
C=CCn1c(Oc2ccccc2)nc2c1c(=O)n(C)c(=O)n2C was read as Efa HMGR inh 16, EP2 modulator inactive, MT stabilizer inactive, bCat nuc transl inactive, PGE2 EP2 inh inactive and Tb hexokinase inactive.
For CC(=O)c1cccc(Nc2nc(-c3ccc(O)cc3O)cs2)c1 the results were EP2 modulator inactive and PGE2 EP2 inh 69.5.
`Cc1cc(SCC(=O)c2ccc(Br)cc2)cc(C)[o+]1` gave EP2 modulator inactive and PGE2 EP2 inh 48.
`Cc1ccc(C(=O)CSc2nc(C)cc(SCC(=O)NC3CCCCC3)n2)cc1` gave EP2 modulator inactive and PGE2 EP2 inh inactive.
`CN(C)/C=C/c1onc(-c2c(Cl)cccc2Cl)c1C#N` gave Efa HMGR inh inactive, EP2 modulator inactive, MT stabilizer inactive, bCat nuc transl inactive, PGE2 EP2 inh inactive and Tb hexokinase inactive.
Screening COc1cc(C(=O)Nc2ccc(Br)cc2C(=O)c2cc(OC)c(OC)c(OC)c2)cc(OC)c1OC returned Efa HMGR inh inactive, EP2 modulator inactive, MT stabilizer 34, bCat nuc transl inactive, PGE2 EP2 inh inactive and Tb hexokinase inactive.
